Experimental data from ChEMBL document CHEMBL1122844, “Novel nonnarcotic analgesics with an improved therapeutic ratio. Structure-activity relationships of 8-(methylthio)- and 8-(acylthio)-1,2,3,4,5,6-hexahydro-2,6-methano-3-benzazocines” (J Med Chem, 1985).

Experiments:
[1] = tested on: Mus musculus; test: Percent analgesic activity in mice after peroral administration at dose 10 mg/kg; assay type: functional; settings: route oral
How it was run: (§1)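 Acetic acid writhing test in mice, 10 per group. Drug given sc or po; sc dosing simultaneous with ip 0.7% AcOH. Starting 15 min after AcOH, writhing observed for 5 min at 15-min intervals, four times in all. A mouse writhing more than once within 5 min counted as having no analgesic effect.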

[2] = tested on: Mus musculus; test: Effective dose required to produce analgesic action in mice after peroral administration; assay type: functional; settings: po; how it was run: as §1
[3] = tested on: Mus musculus; test: Percent analgesic activity in mice after peroral administration at dose 20 mg/kg; assay type: functional; settings: route oral; how it was run: as §1
[4] = tested on: Mus musculus; test: Percent analgesic activity in mice after subcutaneous administration at dose 10 mg/kg; assay type: functional; how it was run: as §1
[5] = biological target: Opioid receptor (Rattus norvegicus, UniProt P33533+P34975+P33535); test: Inhibitory activity against opiate receptor in rat using [3H]naloxone as radioligand
[6] = Ratio of ED50 with/without Naloxone (0.2 mg/kg) after simultaneous injection of drug; assay type: organism-based
How it was run: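 Mouse acetic acid writhing test (ip 0.7% AcOH, 10 mice/group, four 5-min observations at 15-min intervals; more than one writhe in 5 min = no analgesia). ED50 determined with drug alone and with naloxone 0.2 mg/kg injected simultaneously with the drug; value is ratio of ED50 with/without naloxone.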

[7] = tested on: Mus musculus; test: Percent analgesic activity in mice after subcutaneous administration; 20-30%; assay type: functional; how it was run: as §1

CC(C)=CCN1CC[C@@]2(C)c3cc(SC(=O)C(C)(C)C)ccc3CC1[C@@H]2C showed an Analgesic activity [1] of 50%.
Work on C[C@H]1[C@H]2Cc3ccc(O)cc3[C@@]1(C)CCN2C yielded an ED50 [2] of 0.27 mg/kg.
Work on C[C@H]1[C@H]2Cc3ccc(SC(=O)c4ccccc4)cc3[C@]1(C)CCN2C yielded an ED50 [2] of 1 mg/kg.
With CC(C)=CCN1CC[C@@]2(C)c3cc(SC(=O)c4ccc(Cl)cc4)ccc3CC1[C@@H]2C the ED50 [2] was 6 mg/kg.
For CN1CC[C@]23c4c5ccc(O)c4O[C@H]2[C@@H](O)C=C[C@H]3[C@H]1C5 [MORPHINE], the ED50 [2] was 0.52 mg/kg.
For C[C@H]1C2Cc3ccc(SC(=O)c4ccc(Cl)cc4)cc3[C@]1(C)CCN2CCc1ccccc1, the Analgesic activity [3] was 40%.
For CC(C)=CCN1CC[C@@]2(C)c3cc(SC(=O)c4ccccc4)ccc3C[C@H]1[C@@H]2C, the Analgesic activity [4] was 20%.
Compound COc1ccc(C(=O)Sc2ccc3c(c2)[C@]2(C)CCN(CCc4ccccc4)C(C3)[C@@H]2C)cc1 has an ED50 [2] of 5.3 mg/kg.
For C[C@H]1C2Cc3ccc(OC(=O)c4ccccc4)cc3[C@]1(C)CCN2C, the IC50 [5] was 107 nM, the Ratio [6] was 6.4 and the ED50 [2] was 1.7 mg/kg.
C[C@H]1C2Cc3ccc(SC(=O)c4ccccc4)cc3[C@]1(C)CCN2CCc1ccccc1 gave an ED50 [2] of 1.7 mg/kg.
In the case of CC(C)=CCN1CC[C@@]2(C)c3cc(SC(=O)c4ccccc4)ccc3CC1[C@@H]2C, the ED50 [2] is reported as 4 mg/kg.
For C[C@H]1C2Cc3ccc(SC(=O)c4ccccc4)cc3[C@]1(C)CCN2Cc1ccccc1, the Analgesic activity [3] was 30%.
Work on COc1ccc(C(=O)Sc2ccc3c(c2)[C@]2(C)CCN(CC=C(C)C)C(C3)[C@@H]2C)cc1 yielded an ED50 [2] of 5.3 mg/kg.
CCC(=O)Sc1ccc2c(c1)[C@]1(C)CCN(CCc3ccccc3)C(C2)[C@@H]1C showed an ED50 [2] of 7 mg/kg.
C[C@H]1C2Cc3ccc(SC(=O)c4ccc(Cl)cc4)cc3[C@]1(C)CCN2C gave an ED50 [2] of 2.8 mg/kg.
CC(C)=CCN1CC[C@@]2(C)c3cc(O)ccc3C[C@@H]1[C@@H]2C showed an ED50 [2] of 0.36 mg/kg.
Work on C[C@H]1C2Cc3ccc(O)cc3[C@]1(C)CCN2CCc1cccs1 yielded an ED50 [2] of 0.071 mg/kg.
C[C@H]1C2Cc3ccc(SC(=O)c4ccccc4)cc3[C@]1(C)CCN2C gave an IC50 [5] of 1530 nM, a Ratio [6] of 1.7 and an ED50 [2] of 1.05 mg/kg.
CC(C)=CCN1CC[C@@]2(C)c3cc(OC(=O)c4ccccc4)ccc3CC1[C@@H]2C showed an ED50 [2] of 2.6 mg/kg.
With CC(C)=CCN1CC[C@]2(C)c3cc(O)ccc3C[C@H]1[C@H]2C [(+)-PENTAZOCINE] the Analgesic activity [4] was 20% and the ED50 [2] was 1.6 mg/kg.
C[C@H]1C2Cc3ccc(SC(=O)C(C)(C)C)cc3[C@]1(C)CCN2C gave an ED50 [2] of 6.4 mg/kg.
CC(C)=CCN1CC[C@@]2(C)c3cc(SC(=O)c4ccccc4)ccc3C[C@@H]1[C@@H]2C showed an ED50 [2] of 0.74 mg/kg.
CC(=O)Sc1ccc2c(c1)[C@]1(C)CCN(C)C(C2)[C@@H]1C gave an ED50 [2] of 4.5 mg/kg.
Work on C[C@H]1C2Cc3ccc(O)cc3[C@]1(C)CCN2C yielded an ED50 [2] of 0.46 mg/kg.
In the case of C[C@H]1[C@@H]2Cc3ccc(SC(=O)c4ccccc4)cc3[C@]1(C)CCN2C, the Analgesic activity [4] is reported as 30%.
Compound C[C@H]1C2Cc3ccc(SC(=O)c4ccccc4)cc3[C@]1(C)CCN2CCc1cccs1 has an Analgesic activity [3] of 40%.
With COc1ccc(C(=O)Sc2ccc3c(c2)[C@]2(C)CCN(C)C(C3)[C@@H]2C)cc1 the ED50 [2] was 4.8 mg/kg.
With C[C@H]1C2Cc3ccc(SC(=O)C(C)(C)C)cc3[C@]1(C)CCN2CCc1ccccc1 the ED50 [2] was 5.2 mg/kg.
Work on CCOC(=O)Sc1ccc2c(c1)[C@]1(C)CCN(CCc3ccccc3)C(C2)[C@@H]1C yielded an ED50 [2] of 18.5 mg/kg.
C[C@H]1[C@@H]2Cc3ccc(O)cc3[C@]1(C)CCN2C [METAZOCINE] gave an Analgesic activity [7] of 20%.
Compound C[C@H]1C2Cc3ccc(O)cc3[C@@]1(C)CCN2CCc1ccccc1 has an ED50 [2] of 0.135 mg/kg.
